Measured values from different studies.
Sample: plasma

COc1cc(N2CCC(N3CCN(C)CC3)CC2)ccc1Nc1ncnc(Nc2ccccc2S(=O)(=O)C(C)C)n1  AUC(0-t) (human; oral, 125 mg, multiple doses, patients): 8320 ng·h/mL
CO[C@H]1CC[C@H](N2C(=O)CNc3ncc(-c4ccc(C(C)(C)O)nc4)nc32)CC1  AUC(0-t) (human; oral, 45 mg, patients): 1500 ng·h/mL
C[C@@H](Nc1cc(F)cc(F)c1)c1cc(C(=O)N(C)C)cc2c(=O)cc(N3CCOCC3)oc12  AUC(0-t) (human; oral, 60 mg, single dose, patients): 1240 ng·h/mL
OC[C@H]1O[C@@H](c2ccc(Cl)c(Cc3ccc(O[C@H]4CCOC4)cc3)c2)[C@H](O)[C@@H](O)[C@@H]1O  AUC(0-t) (human; oral, 25 mg, single dose): 4.31 µM·h
FC(F)(F)c1ccc(CNc2ccc(Cc3c[nH]c4ncc(Cl)cc34)cn2)cn1  AUC(0-t) (human; oral, 1000 mg, multiple doses, patients): 14000 ng·h/mL
C[C@@]1(c2cc(NC(=O)c3ccc(C#N)cn3)ccc2F)C=CSC(N)=N1  AUC(0-t) (human; oral, 3 mg, single dose): 231 ng·h/mL
CO[C@@H]1[C@H](OC(=O)N2CC(CCN3CCOCC3)C2)CC[C@]2(CO2)[C@H]1[C@@]1(C)O[C@@H]1CC=C(C)C  AUC(0-t) (human; subcutaneous, 0.2 mg, single dose, healthy volunteers): 0.24 ng·h/mL
COCCOc1cnc2ccn([C@H](C)c3nnc4c(F)cc(-c5cnn(C)c5)cn34)c(=O)c2c1  AUC(0-t) (human; oral, 50 mg, multiple doses, once daily, patients): 6940 ng·h/mL
Cc1nc(NC(=O)N2CCC[C@H]2C(N)=O)sc1-c1ccnc(C(C)(C)C(F)(F)F)c1  AUC(0-t) (human; oral, 400 mg, patients): 40700 ng·h/mL
CC(C)(O)c1ccccc1-c1ccc2[nH]c(/C=C/c3ccc(C(F)(F)F)cc3)nc2c1  AUC(0-t) (male human; oral, 1 mg, single dose, fasted): 83 ng·h/mL
CC(C)n1cc(C#N)c2cc(-n3cc(C(=O)O)cn3)ccc21  AUC(0-t) (human; oral, 50 mg, single dose, fasted, healthy volunteers): 6980 ng·h/mL
COc1ccc([C@@H]2CN(C(=O)[C@@H](O)CO)C[C@@]2(C)[C@@H](C)O)cc1OC1CN(c2ccc(C)cn2)C1  AUC(0-t) (human; oral, 30 mg, single dose, healthy volunteers): 5620 ng·h/mL
